# PMC11250141 (RSC Advances, 2024)
# What was measured:
# [1] = DPPH˙ scavenging activity; details: 30 min, 515 nm; tested 10–100 µg mL^−1
# Procedure, shortened: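 Test compound (10–100 µg mL⁻¹) or 80% methanol control was mixed 1:2 (v/v) with DPPH solution, shaken, and kept 30 min at room temperature in the dark. Absorbance was read at 515 nm. Scavenging % = 100 × (1 − A sample/A DPPH blank). Ferulic and syringic acids served as references. Run in triplicate.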
# [2] = Cell viability; format: cell-based; details: human, Caco-2 cells
# Procedure, shortened: (§1)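 Caco-2 and Vero cells were grown in DMEM with 10% FBS, and HUVEC in DMEM-F12 with 10% FBS, at 37 °C and 5% CO₂. Cells were seeded at 5.000 per well 24 h before treatment. Test compound was diluted from a 100 mM DMSO stock into 1% FBS medium at 1, 10, 30, 50, 100 and 150 µM. Controls were 10% DMSO and medium alone. At 24, 48 and 72 h, cells got resazurin (0.5 mg mL⁻¹ solution) for 4 h, read at ex 560/em 590 nm. IC50 was from curve fitting.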
# [3] = Cell viability; format: cell-based; details: human, HUVEC cells
# Procedure, shortened: as §1
# [4] = Cell viability; format: cell-based; details: African green monkey, Vero cells
# Procedure, shortened: as §1
# [5] = Cytotoxic effect, summary over the three cell lines; format: cell-based; details: human (Caco-2, HUVEC); African green monkey (Vero), Caco-2, HUVEC and Vero cells
# Procedure, shortened: as §1
# [6] = SO + additive at 200 ppm; for T 5 (5% mass loss) / T 10 (10% mass loss) / T 50 (50% mass loss) / T onset (decomposition temperature: onset temperature): TGA in air
# Procedure, shortened: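 Thermogravimetry of sunflower oil with 200 ppm test compound: about 10 mg oil in a Pt crucible was heated from ambient to 700 °C at 5 °C min⁻¹ in air (60 mL min⁻¹), with N₂ purge on the balance. Onset temperature and temperatures at 5, 10 and 50% mass loss came from TG/DTG curves and were compared with unsupplemented oil.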
# [7] = Lipoperoxidation; details: 220 °C; for Reduction in secondary oxidation (TBARS) in comparison with SOcontrol / TBARS value: SO + additive 200 ppm; for TBARS value: 30 min
# Procedure, shortened: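 Sunflower oil with 200 ppm test compound was heated on a hot plate at 25, 100, 180 and 220 °C for 30 min (ramp 2 °C min⁻¹). Oil (0.5 mL) was vortexed with TBA/TCA/HCl and centrifuged 3500 rpm for 5 min. Supernatant was heated 90 °C for 15 min and read at 535 nm against an MDA curve, as nmol MDA per mL oil. Unsupplemented oil was the control. Run in triplicate.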
# [8] = Schaal Oven Test, TBARS, sunflower oil; details: 60 °C, over 12 days
# Procedure, shortened: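 Schaal oven test (AOCS Cg5-97): supplemented olive or sunflower oil was held at 60 ± 5 °C in the dark for 12 days, sampled every 3 days. TBARS: oil was mixed with TBA/TCA/HCl and centrifuged. Supernatant was heated 90 °C for 15 min and read at 535 nm against an MDA curve (nmol MDA per mL oil). n = 3, compared with unsupplemented oil.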
SMILES,"Antioxidant capacity (DPPH), IC50 [1]",IC50 at 24 h [2],IC50 at 48 h [2],IC50 at 72 h [2],IC50 at 24 h [3],IC50 at 48 h [3],IC50 at 72 h [3],IC50 at 24 h [4],IC50 at 48 h [4],IC50 at 72 h [4],IC50 [5],T 5 (5% mass loss) [6],T 10 (10% mass loss) [6],T 50 (50% mass loss) [6],T onset (decomposition temperature: onset temperature) [6],Reduction in secondary oxidation (TBARS) in comparison with SOcontrol [7],further results
"CCCCCCCCOc1ccc(/C=C/C(=O)O)cc1OC [Compound 3e, (E)-3-(3-Methoxy-4-(octyloxy)phenyl)acrylic acid]",>100 µg/mL,> 100 µM,> 100 µM,96.2 ± 1.1 µM,90 ± 1.03 µM,53.1 ± 1.02 µM,54.4 ± 1.05 µM,> 100 µM,> 100 µM,> 100 µM,< 100 µM,,,,,,
"COc1cc(C(=O)O)cc(OC)c1O [Compound 4, syringic acid, reference compound]",4.53 ± 0.19 µg/mL,,,,,,,,,,,,,,,,
"CCCCCOc1ccc(/C=C/C(=O)O)cc1OC [Compound 3c, (E)-3-(3-Methoxy-4-(pentyloxy)phenyl)acrylic acid]",>100 µg/mL,> 100 µM,> 100 µM,> 100 µM,> 100 µM,> 100 µM,> 100 µM,> 100 µM,> 100 µM,> 100 µM,,370 °C,386 °C,424 °C,343 °C,6 times,TBARS value [7]: 7.68 nmol/mL; TBARS value (level of SO oxidation) ([7]; SO + additive): 7.68 nmol/L
"CCOc1ccc(/C=C/C(=O)O)cc1OC [Compound 3a, (E)-3-(4-Ethoxy-3-methoxyphenyl)acrylic acid]",56.50 ± 2.38 µg/mL,> 100 µM,> 100 µM,> 100 µM,> 100 µM,> 100 µM,> 100 µM,> 100 µM,> 100 µM,> 100 µM,,,,,,,
"CCCCCCCCCCOc1ccc(/C=C/C(=O)O)cc1OC [Compound 3f, (E)-3-(4-(Decyloxy)-3-methoxyphenyl)acrylic acid]",>100 µg/mL,> 100 µM,88.7 ± 1.08 µM,76.8 ± 1.08 µM,55.6 ± 1.05 µM,26.4 ± 1.06 µM,25.4 ± 1.08 µM,> 100 µM,> 100 µM,> 100 µM,< 100 µM,,,,,,
"CCCOc1ccc(/C=C/C(=O)O)cc1OC [Compound 3b, (E)-3-(3-Methoxy-4-propoxyphenyl)acrylic acid]",90.43 ± 1.63 µg/mL,> 100 µM,> 100 µM,> 100 µM,> 100 µM,> 100 µM,> 100 µM,> 100 µM,> 100 µM,> 100 µM,,376 °C,390 °C,423 °C,344 °C,5 times,Difference of degradation temperature in comparison to SO at 5% mass loss [6]: 35 °C; Difference of degradation temperature in comparison to SO at 10% mass loss [6]: 25 °C; Difference of degradation temperature in comparison to SO at 50% mass loss [6]: 4 °C; TBARS value [7]: 8.88 nmol/mL
"CCCCCCOc1ccc(/C=C/C(=O)O)cc1OC [Compound 3d, (E)-3-(4-(Hexyloxy)-3-methoxyphenyl)acrylic acid]",>100 µg/mL,> 100 µM,> 100 µM,> 100 µM,> 100 µM,> 100 µM,> 100 µM,> 100 µM,> 100 µM,> 100 µM,,,,,,,

# Further lines, with some results ahead:
"Antioxidant capacity (DPPH), IC50 [1]",SMILES,IC50 at 24 h [2],IC50 at 48 h [2],IC50 at 72 h [2],IC50 at 24 h [3],IC50 at 48 h [3],IC50 at 72 h [3],IC50 at 24 h [4],IC50 at 48 h [4],IC50 at 72 h [4],IC50 [5],T 5 (5% mass loss) [6],T 10 (10% mass loss) [6],T 50 (50% mass loss) [6],T onset (decomposition temperature: onset temperature) [6],Reduction in secondary oxidation (TBARS) in comparison with SOcontrol [7],further results
34.98 ± 2.23 µg/mL,"CCCCCOc1c(OC)cc(C(=O)O)cc1OC [Compound 5c, 3,5-Dimethoxy-4-(pentyloxy)benzoic acid]",> 100 µM,> 100 µM,> 100 µM,> 100 µM,> 100 µM,> 100 µM,> 100 µM,> 100 µM,> 100 µM,,368 °C,388 °C,426 °C,318 °C,5 times,Increase of onset temperature of mass loss (Tonset) in comparison with SO [6]: 37 °C; TBARS values compared with control [8]: decreased the TBARS values
11.47 ± 0.58 µg/mL,"CCCOc1c(OC)cc(C(=O)O)cc1OC [Compound 5b, 3,5-Dimethoxy-4-propoxybenzoic acid]",> 100 µM,> 100 µM,> 100 µM,> 100 µM,> 100 µM,> 100 µM,> 100 µM,> 100 µM,> 100 µM,,364 °C,382 °C,420 °C,305 °C,5 times,Increase of onset temperature of mass loss (Tonset) in comparison with SO [6]: 24 °C
9.20 ± 0.91 µg/mL,"CCOc1c(OC)cc(C(=O)O)cc1OC [Compound 5a, 4-Ethoxy-3,5-dimethoxybenzoic acid]",> 100 µM,> 100 µM,> 100 µM,> 100 µM,> 100 µM,> 100 µM,> 100 µM,> 100 µM,> 100 µM,,,,,,,
>100 µg/mL,"CCCCCCCCCCOc1c(OC)cc(C(=O)O)cc1OC [Compound 5f, 4-(Decyloxy)-3,5-dimethoxybenzoic acid]",> 100 µM,70 ± 1.06 µM,62.8 ± 1.07 µM,47.2 ± 1.04 µM,35.4 ± 1.04 µM,29.3 ± 1.09 µM,> 100 µM,> 100 µM,> 100 µM,< 100 µM,,,,,,
>100 µg/mL,"CCCCCCCCOc1c(OC)cc(C(=O)O)cc1OC [Compound 5e, 3,5-Dimethoxy-4-(octyloxy)benzoic acid]",> 100 µM,> 100 µM,> 100 µM,> 100 µM,55.9 ± 1.06 µM,53.3 ± 1.05 µM,> 100 µM,> 100 µM,> 100 µM,< 100 µM,,,,,,
>100 µg/mL,"CCCCCCOc1c(OC)cc(C(=O)O)cc1OC [Compound 5d, 4-(Hexyloxy)-3,5-dimethoxybenzoic acid]",> 100 µM,> 100 µM,> 100 µM,> 100 µM,> 100 µM,> 100 µM,> 100 µM,> 100 µM,> 100 µM,,,,,,,
